This is an account of results in ChEMBL document CHEMBL1933038 (Bioorg Med Chem Lett, 2012).

Data set [1] deals with T1, Histamine H4 receptor (Homo sapiens, UniProt Q9H3N8). The data set can be described thus: Displacement of [3H]histamine from human H4 receptor expressed in HEK cell membranes. On the set-up: species or system HEK293. For orientation: Loss of bound radioactivity is the signal in a displacement assay; it reports binding, not function.
Data set [2] deals with T1, Histamine H4 receptor. Kind of data set: Antagonist activity at human H4 receptor expressed in HEK293T cells assessed as inhibition of histamine-induced [35S]GTPgammaS binding. The format is functional, cell-based, HEK-293T. For orientation: GTPγS is a poorly hydrolysed GTP analogue; its binding reports G protein activation.
Data set [3] addresses Histamine H3 receptor (Homo sapiens, UniProt Q9Y5N1). Kind of data set: Displacement of [3H]histamine from human H3 receptor expressed in HEK cell membranes. The arrangement: species or system HEK293.
In data set [4] the target is Histamine H1 receptor (Homo sapiens, UniProt P35367). The data set can be described thus: Displacement of [3H]histamine from human H1 receptor expressed in HEK cell membranes. On the set-up: species or system HEK293.
Sequence of Histamine H1 receptor (Homo sapiens, UniProt P35367) (P35367 whole entry): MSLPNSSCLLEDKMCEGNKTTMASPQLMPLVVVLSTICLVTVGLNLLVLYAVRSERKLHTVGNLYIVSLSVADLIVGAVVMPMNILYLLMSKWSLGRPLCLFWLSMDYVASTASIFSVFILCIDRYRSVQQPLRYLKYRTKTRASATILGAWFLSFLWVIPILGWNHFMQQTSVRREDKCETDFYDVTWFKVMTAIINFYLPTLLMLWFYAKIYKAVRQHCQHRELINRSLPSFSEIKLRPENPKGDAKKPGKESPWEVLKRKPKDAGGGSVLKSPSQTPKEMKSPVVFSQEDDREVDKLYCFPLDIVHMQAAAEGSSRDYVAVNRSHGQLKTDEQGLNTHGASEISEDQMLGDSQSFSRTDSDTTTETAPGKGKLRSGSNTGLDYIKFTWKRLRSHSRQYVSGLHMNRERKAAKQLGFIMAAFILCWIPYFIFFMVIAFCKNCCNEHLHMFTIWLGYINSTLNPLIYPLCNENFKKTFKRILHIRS
For data set [5], the target named is Histamine H2 receptor (Homo sapiens) (UniProt P25021). The data set can be described thus: Displacement of cimetidine from H2 receptor at 10 uM. An outline of the steps: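 Single test concentration of 10 μM, run in duplicate. Result given as percentage displacement of cimetidine binding at the H2 receptor; assay carried out by a contract laboratory.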
Sequence of Histamine H2 receptor (Homo sapiens) (P25021 whole entry): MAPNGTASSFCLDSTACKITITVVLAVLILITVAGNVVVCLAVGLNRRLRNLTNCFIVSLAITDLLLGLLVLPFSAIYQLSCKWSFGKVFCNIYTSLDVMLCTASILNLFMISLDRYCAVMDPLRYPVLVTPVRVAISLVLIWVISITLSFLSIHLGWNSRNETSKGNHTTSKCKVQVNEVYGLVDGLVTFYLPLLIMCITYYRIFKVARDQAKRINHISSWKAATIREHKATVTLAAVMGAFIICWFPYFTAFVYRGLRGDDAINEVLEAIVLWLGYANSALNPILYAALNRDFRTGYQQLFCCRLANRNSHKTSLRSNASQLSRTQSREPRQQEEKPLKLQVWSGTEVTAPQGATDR
Data set [6] addresses T2, Histamine H4 receptor (Mus musculus, UniProt Q91ZY2).
T2 sequence (Q91ZY2 whole entry): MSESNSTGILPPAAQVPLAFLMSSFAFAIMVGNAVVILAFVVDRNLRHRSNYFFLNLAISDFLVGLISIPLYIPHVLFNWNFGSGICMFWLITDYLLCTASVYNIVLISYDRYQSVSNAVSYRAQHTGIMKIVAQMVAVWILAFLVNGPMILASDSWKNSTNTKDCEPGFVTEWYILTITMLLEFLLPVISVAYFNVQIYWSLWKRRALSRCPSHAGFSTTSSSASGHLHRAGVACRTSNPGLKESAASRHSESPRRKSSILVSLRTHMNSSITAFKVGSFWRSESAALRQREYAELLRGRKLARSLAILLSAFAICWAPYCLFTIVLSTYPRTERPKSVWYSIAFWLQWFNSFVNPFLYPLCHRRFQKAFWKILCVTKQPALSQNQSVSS
Kind of data set: Displacement of [3H]histamine from mouse H4R.

A short description of data set [7]: Metabolic stability in mouse liver microsomes assessed as compound remaining after 60 mins. It counts as ADME, Microsome. The settings on record: read-out: Stability. An outline of the steps:
(§1)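 Liver microsomes (human, mouse or rat) incubated with compound for 60 min. Read-out is percentage of parent compound remaining; assay carried out by a contract laboratory.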

Data set [8] can be described thus: Oral bioavailability in mouse. To be noted: in vivo. It counts as ADME, organism-based.
A short description of data set [9]: Metabolic stability in human liver microsomes assessed as compound remaining after 60 mins. The format is ADME, Microsome. The settings on record: read-out: Stability. An outline of the steps:
as §1
For orientation: Liver microsomes are a subcellular fraction often used to study metabolism.

A short description of data set [10]: Half life in mouse. It counts as ADME, organism-based. The settings on record: in vivo.
The target in data set [11] is T1, Histamine H4 receptor.
Data set [12] has as its target Histamine H4 receptor (Rattus norvegicus, UniProt Q91ZY1). The data set can be described thus: Displacement of [3H]histamine from rat H4R.
Data set [13] is described as follows: Metabolic stability in rat liver microsomes assessed as compound remaining after 60 mins. The format is ADME, Microsome. The settings on record: read-out: Stability. The procedure, abridged: as §1
The target in data set [14] is Histamine H3 receptor (Mus musculus, UniProt P58406). The data set can be described thus: Displacement of [3H]histamine from mouse H3R.
Sequence of Histamine H3 receptor (Mus musculus, UniProt P58406) (P58406 whole entry): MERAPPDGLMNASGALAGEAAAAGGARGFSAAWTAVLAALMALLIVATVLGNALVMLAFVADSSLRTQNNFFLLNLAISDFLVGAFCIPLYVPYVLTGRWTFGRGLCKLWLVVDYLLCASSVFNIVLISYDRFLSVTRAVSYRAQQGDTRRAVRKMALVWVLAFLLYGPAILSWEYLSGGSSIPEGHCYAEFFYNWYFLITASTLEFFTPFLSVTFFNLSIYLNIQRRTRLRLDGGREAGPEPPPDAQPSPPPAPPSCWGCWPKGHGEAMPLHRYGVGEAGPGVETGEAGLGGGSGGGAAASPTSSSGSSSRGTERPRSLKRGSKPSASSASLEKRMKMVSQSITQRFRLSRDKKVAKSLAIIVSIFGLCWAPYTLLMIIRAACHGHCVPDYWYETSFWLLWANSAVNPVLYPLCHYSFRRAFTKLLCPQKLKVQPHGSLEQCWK
For data set [15], the target named is Histamine H1 receptor (Rattus norvegicus, UniProt P31390). Kind of data set: Displacement of [3H]histamine from rat H1R.
Sequence of Histamine H1 receptor (Rattus norvegicus, UniProt P31390) (P31390 whole entry): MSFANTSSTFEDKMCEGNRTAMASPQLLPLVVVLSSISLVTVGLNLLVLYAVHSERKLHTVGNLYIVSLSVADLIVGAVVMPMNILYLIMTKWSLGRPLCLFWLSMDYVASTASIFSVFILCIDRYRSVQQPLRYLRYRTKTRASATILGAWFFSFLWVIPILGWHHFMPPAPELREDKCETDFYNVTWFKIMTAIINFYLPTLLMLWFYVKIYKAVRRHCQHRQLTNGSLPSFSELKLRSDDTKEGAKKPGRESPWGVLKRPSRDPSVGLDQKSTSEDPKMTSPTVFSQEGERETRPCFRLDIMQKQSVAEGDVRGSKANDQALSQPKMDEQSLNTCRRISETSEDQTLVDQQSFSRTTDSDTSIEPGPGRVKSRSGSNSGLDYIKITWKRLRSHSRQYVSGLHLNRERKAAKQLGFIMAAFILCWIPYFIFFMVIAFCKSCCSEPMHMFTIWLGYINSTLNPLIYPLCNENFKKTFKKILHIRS
The target of data set [16] is Histamine H3 receptor (Rattus norvegicus, UniProt Q9QYN8). Kind of data set: Displacement of [3H]histamine from rat H3R.
Sequence of Histamine H3 receptor (Rattus norvegicus, UniProt Q9QYN8) (Q9QYN8 whole entry): as the sequence (P58406 whole entry) above, with A15T, T286A, G290A, H387R, V389I counted along it

T1 sequence (Q9H3N8 whole entry): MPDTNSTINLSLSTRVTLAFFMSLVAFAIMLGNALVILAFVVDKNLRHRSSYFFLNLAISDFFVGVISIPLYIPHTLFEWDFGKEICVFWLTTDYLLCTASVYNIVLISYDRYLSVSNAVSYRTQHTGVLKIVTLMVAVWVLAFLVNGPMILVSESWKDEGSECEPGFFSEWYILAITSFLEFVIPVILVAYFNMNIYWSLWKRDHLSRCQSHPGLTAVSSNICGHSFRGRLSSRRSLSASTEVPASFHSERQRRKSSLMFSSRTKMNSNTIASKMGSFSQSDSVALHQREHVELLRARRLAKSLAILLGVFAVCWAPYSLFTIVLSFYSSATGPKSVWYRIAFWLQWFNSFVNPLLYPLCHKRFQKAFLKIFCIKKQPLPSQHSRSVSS
Sequence of Histamine H3 receptor (Homo sapiens, UniProt Q9Y5N1) (Q9Y5N1 whole entry): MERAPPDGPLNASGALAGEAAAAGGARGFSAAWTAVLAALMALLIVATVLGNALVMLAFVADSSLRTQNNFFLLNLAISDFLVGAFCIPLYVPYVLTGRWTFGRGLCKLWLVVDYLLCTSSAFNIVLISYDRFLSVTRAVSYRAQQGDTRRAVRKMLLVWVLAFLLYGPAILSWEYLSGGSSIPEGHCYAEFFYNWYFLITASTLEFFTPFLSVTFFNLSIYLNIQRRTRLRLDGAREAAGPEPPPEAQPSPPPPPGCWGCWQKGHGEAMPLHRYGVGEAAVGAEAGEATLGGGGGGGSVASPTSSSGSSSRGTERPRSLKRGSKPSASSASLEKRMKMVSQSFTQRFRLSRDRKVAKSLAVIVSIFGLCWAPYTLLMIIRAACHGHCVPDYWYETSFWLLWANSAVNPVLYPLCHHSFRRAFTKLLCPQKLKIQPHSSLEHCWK
Sequence of Histamine H4 receptor (Rattus norvegicus, UniProt Q91ZY1) (Q91ZY1 whole entry): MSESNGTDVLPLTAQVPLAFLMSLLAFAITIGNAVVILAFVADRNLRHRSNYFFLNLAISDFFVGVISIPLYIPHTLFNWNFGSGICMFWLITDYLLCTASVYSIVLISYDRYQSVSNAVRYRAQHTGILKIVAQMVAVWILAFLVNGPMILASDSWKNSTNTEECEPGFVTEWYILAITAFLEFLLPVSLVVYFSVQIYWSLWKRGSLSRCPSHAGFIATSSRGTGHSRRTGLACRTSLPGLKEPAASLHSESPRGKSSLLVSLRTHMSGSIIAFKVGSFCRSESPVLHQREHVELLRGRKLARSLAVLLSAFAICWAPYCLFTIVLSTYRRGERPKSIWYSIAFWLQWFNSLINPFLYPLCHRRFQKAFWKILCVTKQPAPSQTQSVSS

Take `Nc1nc2c(c(N3CCNCC3)n1)CCC1=C2[C@H]2CCCC[C@H]2O1`: the affinity in [1], expressed as Ki, was 6 nM.

Regarding `CN1CCN(c2nc(N)nc3cc(-c4ccoc4)ccc23)CC1`, in data set [2], the IC50 turned out to be 47 nM. Also, the Ki in [2] was 4 nM; in [3], 188 nM; in data set [4] it was 7370 nM. The Activity in data set [5] came to 54%.

The molecule `CN1CCN(c2nc3cc(Cl)c(Cl)cc3[nH]c2=O)CC1` displayed a Ki in data set [1] of 6 nM.

As for `Nc1nc(N2CCNCC2)c2ccc(-c3ccco3)cc2n1`, the Ki in data set [6] worked out at 23 nM; in data set [2], 7 nM; in [12] it was 174 nM; in data set [1] it was 16 nM; in [14], 1070 nM; in data set [15], 3600 nM. Moreover, the inhibition constant (Ki) in [4] is 10500 nM; in data set [16] it was 2560 nM. The values for the remaining at 1 h in data set [7], in data set [9] and in data set [13] were 80%, 96% and 83%, respectively. The molecule also displayed a bioavailability in data set [8] of 47%. The same molecule had a half-life in [10] of 412 min. The IC50 in data set [2] stood at 106 nM. In addition, the T1/2 in [11] worked out at 4.1 min.

`CN1CCN(c2ccnc(N)n2)CC1` showed a Ki in [1] of 31 nM.

For `Cc1ccc2nc(N)nc(N3CCN(C)CC3)c2c1`, in data set [1], the Ki was determined as 649 nM.

The molecule `CN1CCN(c2nc(N)nc3ccccc23)CC1` registered a Ki in data set [1] of 32 nM.

In turn, `CC(=O)c1cccc(-c2cccc3c(N4CCN(C)CC4)nc(N)nc23)c1` came in with a Ki in [1] of 676 nM.

On to `CN1CCN(c2nc(N)nc3cc(-c4ccsc4)ccc23)CC1`, for which the IC50 in data set [2] amounted to 46 nM. The Ki in [2] is 3 nM; in data set [1], 4 nM; in data set [3], 63 nM; in data set [4], 2800 nM. In data set [5], the Activity stood at 74%.

`CN1CCN(C(=O)c2nc3ccc(Cl)cc3[nH]2)CC1` gave a T1/2 in [11] of 25.6 min.

For `CC(=O)c1cccc(-c2ccc3c(N4CCN(C)CC4)nc(N)nc3c2)c1`, the Ki in [1] turned out to be 15 nM.

For `CN1CCN(c2ncnc3ccccc23)CC1`, the Ki in data set [1] was found to be 328 nM.

On to `CN1CCN(c2nc(N)nc3cc(-c4ccco4)ccc23)CC1`, for which the IC50 in data set [2] is 83 nM. Further, the Ki was 5 nM in data set [2], 5 nM in [1], 98 nM in data set [3] and 6420 nM in data set [4]. The same molecule yielded an Activity in data set [5] of 51%.

What is called Ki is the dissociation constant of the complex between target and ligand, obtained from inhibition or displacement. Usually IC50 stands for the concentration that gives 50% inhibition. One may read the bioavailability as dose-corrected exposure relative to a reference, in per cent. Read a low bioavailability as poor availability. For orientation: half-life means the time in which the quantity being followed falls by half. Low values mean rapid decline, high ones slow decline.
